Measured values reported in ChEMBL document CHEMBL1125194, “Probing the bradykinin receptor: mapping the geometric topography using ethers of hydroxyproline in novel peptides” (J Med Chem, 1991).

Legend:
[1] = Binding affinity of compound was measured for bradykinin receptor in guinea pig ileum; type: tissue-based, Cavia porcellus
[2] = Antagonistic activity of compound was measured for bradykinin receptor in guinea pig ileum; type: functional, tissue-based; details: Cavia porcellus, read-out: pA2 (converted)
In short: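 Guinea pig ileal longitudinal muscle strips, which express only B2 receptors. Cumulative bradykinin dose-response curves were run without and with increasing antagonist concentrations (0.1-0.3 μM), and antagonism was expressed as pA2. Agonist activity was also checked at concentrations up to 10 μM.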

[3] = Antagonistic activity of compound was measured in SV-T2 cells; type: functional, cell-based; details: Mus musculus, read-out: pA2 (converted)
In short: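 SV-T2 fibroblasts, which express only B2 receptors. Antagonism of bradykinin-stimulated prostaglandin synthesis was measured and expressed as pA2. Agonist activity was also checked at concentrations up to 10 μM.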

SMILES	Ki [1] [nM]	Kb [2] [nM]	Kb [3] [nM]
NC(N)=NCCC[C@@H](N)C(=O)N[C@@H](CCCN=C(N)N)C(=O)N1CCC[C@H]1C(=O)N1C[C@H](O)C[C@H]1C(=O)NCC(=O)N[C@@H](Cc1ccccc1)C(=O)N[C@@H](CO)C(=O)N[C@H](Cc1ccccc1)C(=O)N[C@@H](Cc1ccccc1)C(=O)N[C@@H](CCCN=C(N)N)C(=O)O	57.9	1510	10
CCCO[C@@H]1C[C@@H](C(=O)N2Cc3ccccc3C[C@H]2C(=O)N[C@@H](CCCN=C(N)N)C(=O)O)N(C(=O)[C@H](CO)NC(=O)[C@@H](NC(=O)CNC(=O)[C@@H]2C[C@H](O)CN2C(=O)[C@@H]2CCCN2C(=O)[C@H](CCCN=C(N)N)NC(=O)[C@H](N)CCCN=C(N)N)c2cccs2)C1	0.77	24.5	1.58
CO[C@@H]1C[C@@H](C(=O)N2Cc3ccccc3CC2C(=O)N[C@@H](CCCN=C(N)N)C(=O)O)N(C(=O)[C@H](CO)NC(=O)[C@@H](NC(=O)CNC(=O)[C@@H]2C[C@H](O)CN2C(=O)[C@@H]2CCCN2C(=O)[C@H](CCCN=C(N)N)NC(=O)[C@H](N)CCCN=C(N)N)c2cccs2)C1 (stereo partly drawn)	2.12	186	3.98
CCCO[C@H]1C[C@@H](C(=O)N2Cc3ccccc3C[C@H]2C(=O)N[C@@H](CCCN=C(N)N)C(=O)O)N(C(=O)[C@H](CO)NC(=O)[C@@H](NC(=O)CNC(=O)[C@@H]2C[C@H](O)CN2C(=O)[C@@H]2CCCN2C(=O)[C@H](CCCN=C(N)N)NC(=O)[C@H](N)CCCN=C(N)N)c2cccs2)C1	144	5750	158
CO[C@H]1C[C@@H](C(=O)N2Cc3ccccc3C[C@H]2C(=O)N[C@@H](CCCN=C(N)N)C(=O)O)N(C(=O)[C@H](CO)NC(=O)[C@@H](NC(=O)CNC(=O)[C@@H]2C[C@H](O)CN2C(=O)[C@@H]2CCCN2C(=O)[C@H](CCCN=C(N)N)NC(=O)[C@H](N)CCCN=C(N)N)c2cccs2)C1	102	8910	251
CCCO[C@@H]1C[C@@H](C(=O)N2C3CCCCC3C[C@H]2C(=O)N[C@@H](CCCN=C(N)N)C(=O)O)N(C(=O)[C@H](CO)NC(=O)[C@@H](NC(=O)CNC(=O)[C@@H]2C[C@H](O)CN2C(=O)[C@@H]2CCCN2C(=O)[C@H](CCCN=C(N)N)NC(=O)[C@H](N)CCCN=C(N)N)c2cccs2)C1 (stereo partly drawn)	0.16	2.88	0.251
